# This is a sample that favours compounds with a hit; in the whole collection about 4.3% have one here.
# STAT1 activator = increases IFN-gamma driven STAT1 reporter signal; AID 932; NIH 3T3 STAT1-luciferase reporter, luminescence; 100% = IFN-gamma alone, no compound; 200,000 compounds, 2.6% hits; activation (% of control), % at 5.5 µM;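 active = activation above the screen-wide mean activation plus 3 SD, cut at about 130% in these data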
# APP 5'UTR act = APP 5'UTR luciferase reporter activation; SH-SY5Y APP 5'UTR luciferase reporter, luminescence; zero percent = DMSO vehicle wells; activation, % at 2 µM; 190,000 compounds, 1% hits;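 active = activation above a set limit, based on mean plus 3 SD of controls, cut at about 140% in these data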
# FLuc inhib CS = inhibits firefly luciferase, flagging false hits in luciferase inhibition screens | AID 1006 | ATPLite firefly luciferase biochemical luminescence, 10 min | 200,000 compounds, 1.5% hits | inhibition, % at 10 µM | P08659;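 active = inhibition above about 50% when tested at 10 µM, limit read from the data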
# Target sequence (P08659 whole entry, looked up): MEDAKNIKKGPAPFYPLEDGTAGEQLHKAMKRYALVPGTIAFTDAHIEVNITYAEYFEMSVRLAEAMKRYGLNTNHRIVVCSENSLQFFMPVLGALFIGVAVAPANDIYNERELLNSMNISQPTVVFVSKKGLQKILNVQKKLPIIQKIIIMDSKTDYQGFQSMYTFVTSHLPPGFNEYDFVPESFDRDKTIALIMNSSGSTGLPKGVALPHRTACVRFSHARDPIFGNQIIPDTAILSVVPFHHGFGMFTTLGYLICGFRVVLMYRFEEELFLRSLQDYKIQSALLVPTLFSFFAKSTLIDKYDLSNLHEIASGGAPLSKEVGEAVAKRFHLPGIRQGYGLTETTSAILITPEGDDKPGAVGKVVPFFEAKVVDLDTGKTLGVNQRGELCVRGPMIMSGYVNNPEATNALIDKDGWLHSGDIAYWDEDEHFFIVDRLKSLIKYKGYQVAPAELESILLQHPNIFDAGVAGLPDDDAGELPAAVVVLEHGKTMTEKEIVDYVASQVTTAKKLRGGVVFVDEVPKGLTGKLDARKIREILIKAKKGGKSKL
# NF-kB neuron act = raises NF-kB expression in human neuronal cells. NF-kB reporter expression; active compounds read high. fold change at 12.5 µM. 190,000 compounds, 1.6% hits. AID 1239; in the data active = fold change above about 3.3
# FLuc stim CS = firefly luciferase counter-screen for stimulation assays; activation factor at 10 µM; 200,000 tested, under 10 active; ATPlite luciferase biochemical, luminescence, 10 min; 0 = ATP-free wells, 1 = DMSO control;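 active = luciferase activation factor, scaled between plate controls, of at least 2 with compound at 10 µM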
#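 assay system = Luciferase/luciferin detection reagent, cell-free biochemical luciferase assay | also added = ATP substrate | times = 10 min post-reagent at room temperature | measured by = luminescence from luciferase reaction | measure = luciferase activation, seen as luminescence increase over controls | benchmarks = low control with PBS replacing ATP, high control enzyme plus ATP without compound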
# Numbers stand for hits; . = inactive; / = no result given.
SMILES,STAT1 activator,APP 5'UTR act,FLuc inhib CS,NF-kB neuron act,FLuc stim CS
O=S(=O)(N/N=C/c1ccc2c(c1)OCCO2)c1ccccc1,.,.,.,.,.
Nc1nonc1C(=O)N/N=C/c1ccncc1,.,.,.,.,.
Cc1cc(NC(=O)c2ccccc2[N+](=O)[O-])ccc1Br,138,.,.,.,.
CC(C(=O)NCc1ccccn1)c1ccc([N+](=O)[O-])cc1 (stereo not drawn),.,.,.,.,.
CCCC(=O)Nc1ccc2oc(-c3cncc(Br)c3)nc2c1,139,.,.,3.4,.
Nc1cccc(-c2cn3cc(C(F)(F)F)cc(Cl)c3n2)c1,130,/,68,6.8,.
Cc1cccc(C)c1N1CCN(c2ccc3nnc(C(F)(F)F)n3n2)CC1,.,.,.,.,.
CCn1nc(C)c(/C=N/NC(=O)c2ccoc2C)c1C,140,.,.,.,.
CCS(=O)(=O)N1Cc2ccccc2CC1C(=O)Nc1nnc(SCc2ccc(F)cc2)s1 (stereo not drawn),.,.,.,.,.
CCOC(CNC(=O)Cc1c(C)nc2c(-c3ccccc3)c(C)nn2c1C)OCC,.,.,.,.,.
Cc1[nH]n(-c2ccccc2)c(=O)c1/C=N\NC(=O)C1COc2ccccc2O1 (stereo not drawn),.,.,93,.,.
Brc1ccc(-c2ccc(/C=N/Nc3nc4ccccc4[nH]3)o2)cc1,138,.,81,.,.
c1ccc(-c2cn3c4c(sc3n2)CCCC4)cc1,.,.,95,.,.
COc1ccc(/C=N\NC(=O)C2=NNC(=O)C2C)cc1 (stereo not drawn),.,.,69,.,.
Cc1cc(C)cc(-n2c(SCC(=O)Nc3cccc(S(=O)(=O)NC4=NCCCCC4)c3)nc3ccccc3c2=O)c1,.,.,.,.,.
c1ccc2c(c1)oc1c(NCC3CCCO3)ncnc12 (stereo not drawn),.,.,.,.,.
COc1ccc(-c2nc3cc([N+](=O)[O-])ccc3o2)cc1,150,170,.,5.2,.
O=C(O)c1ccc(COc2ccccc2Cl)cc1,.,.,.,.,.
O=C1N/C(=N\N=C\c2cccs2)SC1Cc1cccc(Cl)c1Cl (stereo not drawn),.,.,.,.,.
COc1ccc(Br)cc1C(=O)Nc1ccccc1-c1ccccc1,.,.,.,.,.
CCN(CC)C(=O)COc1ccc(/C(C)=N/NC(=O)c2ccccc2O)cc1,.,.,63.2,.,.
CCN(CC)S(=O)(=O)c1ccc(NS(=O)(=O)CC23CCC(CC2=O)C3(C)C)cc1 (stereo not drawn),.,.,.,.,.
O=Cc1c(OCc2ccccc2)ccc2ccccc12,134,.,.,.,.
COc1cc(C(=O)Nc2ccc(S(=O)(=O)N(C)c3ccccc3)cc2)cc(OC)c1OC,.,.,.,.,.
O=C1CC(c2ccco2)Sc2nc3ccccc3n21 (stereo not drawn),.,.,.,.,.
SMILES,STAT1 activator,APP 5'UTR act,FLuc inhib CS,NF-kB neuron act,FLuc stim CS
COC(=O)Cc1c(OC)ccn(CCc2c[nH]c3ccccc23)c1=O,136,.,.,.,.
CCc1c(C)nc(SCC(=O)c2cccs2)c(C#N)c1C,136.4,.,.,.,.
Cc1cccc(-c2noc(-c3cc4ccccc4oc3=O)n2)c1,.,.,.,3.6,.
O=C(Nc1ccc(C(=O)N2CCOCC2)cc1)c1cc(-c2cccnc2)nc2ccc(Cl)cc12,.,.,.,.,.
Cc1ccc(OCC(=O)NNC(=O)C2CCCO2)c(C)c1 (stereo not drawn),.,.,.,/,.
CCC(=O)c1c(NCCc2ccccc2)cc(C)oc1=O,.,.,.,.,.
CCOC(=O)Cc1cnc(NC(=O)CSc2nc(N)cc(N)n2)s1,.,.,.,.,.
COc1ccc(/C=C/C(=O)OCC(=O)Nc2c(C)cccc2C)cc1,.,.,.,.,.
Oc1ccc(-c2csc(NCc3ccco3)n2)cc1,.,.,.,3.7,.
Cc1cnc(NC(=O)c2cc3c(s2)CCCC3)s1,.,173,93,4.1,.
O=C(Nc1ccc(F)cc1)c1csc(Cc2ccccc2)n1,.,.,53,.,.
CC(C)(C)NC(=O)C(=O)NNC(=O)COc1ccc(Br)cc1,.,.,.,.,.
CCOc1ccc(N2Cc3ccccc3C2)cc1,141,.,.,/,.
CC(C)CCSc1nc2ccccc2[nH]1,129,.,.,.,.
O=C(COC(=O)c1ccc(Br)cc1)NCCc1ccccc1,.,.,.,.,.
CC(C)NC(=O)CSc1nnc(-c2ccncc2)n1-c1ccccc1,.,.,.,.,.
Nc1nc(CSC(=S)N2CCOCC2)nc(Nc2ccccc2)n1,131,.,.,.,.

# High-throughput results: PubChem BioAssay, several laboratories
